Rpn11 inh – blocks the human proteasome subunit Rpn11; O00487; calls only at 20 µM; human 26S proteasome, Ub4-pepOG fluorescence polarization; 20S core pre-blocked with epoxomicin; actives 0.59% (n = 360,000);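 active = inhibition at 20 µM, scaled to each plate's controls, above about 33%, limit read from the data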
IDE inh – inhibitors of human insulin-degrading enzyme in cells; inhibition, % at 5.59 µM; P14735; HEK cells, FAbetaB cleavage, fluorescence polarization; actives 0.41% (n = 320,000);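 active = percent inhibition above the average of all tested compounds plus 3 SD, set per screening campaign, cut at about 16% in these data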;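 note: IDE supplied by intact live HEK cells; FP after avidin binding of uncleaved biotin substrate so inhibition keeps polarization high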
HNF4A DNA FP – change in binding of human HNF4 alpha to DNA | activity change, % at 10 µM | actives 0.3% (n = 360,000) | HNF4a-FITC DNA binding, fluorescence polarization, 1 h | P41235; in the data active = activity change above about 30%, passing the limit was not always enough
IDE act – activators of human insulin-degrading enzyme in cells. HEK cells, FAbeta-B cleavage, fluorescence polarization; 0% vehicle, 100% cell-free pure enzyme wells. AID 493087. actives 0.073% (n = 340,000). P14735. activation, % at 5.96 µM;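 active = activation above the mean of all tested compounds plus 3 SD, set per screening campaign, cut at about 17% in these data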
TPT1 inh – blocks Candida albicans tRNA 2'-phosphotransferase. recombinant caTPT1, FP RNA substrate dephosphorylation. actives 0.81% (n = 300,000). AID 1962. inhibition, % at 5 µM;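 active = inhibition above the mean of all tested compounds plus 3 SD, set per screening campaign, cut at about 24% in these data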
CSN inh – blocks human CSN-mediated cullin deneddylation; inhibition, % at 12.5 µM; Purified CSN, SCF-Nedd8-OG deneddylation, fluorescence polarization; Q92905; actives 0.38% (n = 360,000);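 active = pattern-corrected inhibition above about 35%, with an unprinted fluorescence ratio check between 0.5 and 1.5, limit read from the data, passing the limit was not always enough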
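Test system: purified human Csn5 enzyme expressed in HEK293T cells. Amount: 0.24 nM enzyme. Reagent: SCFSkp2-Nedd8OG substrate at 10 nM final. Schedule: 90 min incubation of compound, enzyme and substrate at room temperature. Detection: fluorescence polarization. Read-out: % inhibition of substrate cleavage by Csn5.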
Rpn11 confirm – confirmation of human proteasome Rpn11 inhibitors. shares compounds with Rpn11 inh. purified human 26S proteasome, Ub4-pepOG fluorescence polarization; proteasome pretreated with epoxomicin. inhibition, % at 20 µM. actives 29% (n = 1,900). AID 602318
MMP-2 inh – counter-screen for RPN11 inhibitors: inhibition of human MMP-2; shares compounds with Rpn11 inh; recombinant MMP-2, FRET peptide cleavage fluorescence; inhibition, % at 20 µM; actives 4% (n = 1,900); AID 602330;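 note: human MMP-2 activated beforehand with APMA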
Thrombin FP – thrombin (bovine) inhibition counter-screen; shares compounds with Rpn11 inh; bovine thrombin cleavage of Ub4-pepOG, fluorescence polarization; inhibition, % at 20 µM; actives 13% (n = 1,900);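 active = mean inhibition at least 40% at 20 µM, or signal 3 deviations below plate average, so some actives read negative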
Target sequence (P00735 whole entry, looked up): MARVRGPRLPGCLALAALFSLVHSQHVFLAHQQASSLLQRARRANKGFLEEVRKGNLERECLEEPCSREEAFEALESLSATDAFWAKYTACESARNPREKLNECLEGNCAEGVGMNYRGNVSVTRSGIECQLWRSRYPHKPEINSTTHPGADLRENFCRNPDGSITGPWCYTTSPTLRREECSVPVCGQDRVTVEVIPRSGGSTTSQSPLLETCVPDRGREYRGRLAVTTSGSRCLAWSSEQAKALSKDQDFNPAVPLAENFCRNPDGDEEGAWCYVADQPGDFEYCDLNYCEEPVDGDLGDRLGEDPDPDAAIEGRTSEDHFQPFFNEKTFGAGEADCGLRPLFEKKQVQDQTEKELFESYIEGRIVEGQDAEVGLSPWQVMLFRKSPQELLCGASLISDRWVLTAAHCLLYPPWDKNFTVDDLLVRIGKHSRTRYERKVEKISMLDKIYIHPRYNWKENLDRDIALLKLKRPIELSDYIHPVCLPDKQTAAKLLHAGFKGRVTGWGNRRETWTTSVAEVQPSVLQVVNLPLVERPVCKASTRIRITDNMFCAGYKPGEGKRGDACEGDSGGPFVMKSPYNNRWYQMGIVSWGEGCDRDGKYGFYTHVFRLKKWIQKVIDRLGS
Each line names hits and unclear results; the compound was inactive in the other large screens (follow-up assays come after a bar, where shown). Shown are actives, neighbours in structure and some others; about 1.7% of the full set was active somewhere. Cut-off read from the data, not from the text of the source, unless noted: active = inhibition above about 40%; inactive = the rest.

COc1ccc(C)cc1S(=O)(=O)n1ccnc1C	none
COc1ccc(OC)c2nc3c(cc12)CCC3	none
COc1ccc(-c2cc(-c3ccc(C)cc3)nc(SCc3nnc(-c4ccccc4)o3)c2C#N)cc1OC	Rpn11 inh active | Rpn11 confirm inactive | MMP-2 inh inactive | Thrombin FP inactive
CC(=C\c1ccco1)/C=C1/SC(=S)N(CC(=O)O)C1=O	none
O=C(c1ccco1)N1CCN(C(=O)c2cc(-c3ccncc3)nc3ccc(Br)cc23)CC1	Rpn11 inh active | Rpn11 confirm inactive | MMP-2 inh inactive | Thrombin FP inactive
CC(=O)N1CCN(C(=O)c2ccc(C)c(S(=O)(=O)N3CCCCC3)c2)CC1	none (no result: TPT1 inh)
O=C(C[C@H]1C[C@H](C(=O)N2CCOCC2)[C@@]2(CCC3CCCC3)c3[nH]c4cc(-c5ccco5)ccc4c3CCN2C1=O)NCCN1CCOCC1	none (no result: IDE inh, TPT1 inh)
O=c1[nH]c(=O)n(C2CCCO2)cc1Br (configuration not stated)	none
CCN(c1ccc(NC(=O)COC(=O)c2ccc3ccccc3n2)cc1)C(C)C	none
NC(=O)c1sc2nc(-c3ccccc3)ccc2c1N	Rpn11 inh active | Rpn11 confirm inactive | MMP-2 inh inactive | Thrombin FP inactive
COc1ccc(OC)c(/C=C2\Oc3cc(OCC(=O)N4CCC[C@H]4C(=O)O)ccc3C2=O)c1	none
C[C@H](NC(=O)c1ncn2c1c(=O)[nH]c1ccccc12)c1ccccc1	none (no result: IDE inh, IDE act, TPT1 inh)
O=C(C[C@H]1C[C@H](C(=O)N2CCCCC2)[C@@]2(CCc3ccccc3)c3[nH]c4cc(-c5ccco5)ccc4c3CCN2C1=O)NCc1ccco1	Rpn11 inh active (no result: IDE inh, TPT1 inh) | Rpn11 confirm inactive | MMP-2 inh inactive | Thrombin FP inactive
CCOC(=O)c1nnc2cc(-c3ccccc3)nn2c1C	Rpn11 inh active | Rpn11 confirm inactive | MMP-2 inh inactive | Thrombin FP inactive
COc1cc(/C=C2/SC(=O)NC2=O)ccc1OC(=O)c1ccco1	none
COc1cc(/C=N/NC(=O)c2ccc(O)cc2)ccc1OCC(=O)Nc1cccc([N+](=O)[O-])c1	Rpn11 inh active | Rpn11 confirm inactive | MMP-2 inh inactive | Thrombin FP inactive
COc1cc(/C=C/c2ccc3c(Br)cc(Br)c(O)c3n2)ccc1O	Rpn11 inh active | Rpn11 confirm inactive | MMP-2 inh inactive | Thrombin FP inactive
Cc1ccc(C)c(N(CC(=O)N2CCc3ccccc3C2)S(C)(=O)=O)c1	none
O=C1C(=Cc2cn(-c3ccccc3)nc2-c2ccc(OCc3ccccc3)cc2)SC(=S)N1CCS(=O)(=O)O	Rpn11 inh active (no result: IDE inh, IDE act, TPT1 inh) | Rpn11 confirm 90.3 | MMP-2 inh inactive | Thrombin FP 134.2
CC(C)COc1ccc(-c2nn(-c3ccccc3)cc2/C=C2/SC(=S)N(CC(=O)O)C2=O)cc1	Rpn11 inh active | Rpn11 confirm 40.6 | MMP-2 inh inactive | Thrombin FP 48.8
CCSC1=N/C(=C\c2ccc3c(c2)OCO3)C(=O)S1	Rpn11 inh active | Rpn11 confirm 73.6 | MMP-2 inh inactive | Thrombin FP inactive
O=C(Nc1ccccc1)c1ccc(CSc2ccccn2)cc1	none
CCCSc1ccc([C@@H]2[C@H]3C(=O)N(CC)C(=O)[C@H]3[C@]3(C(=O)OC)CCCN23)cc1	none
Nc1nc2ccccc2cc1-c1cccs1	none
O=C1CCCN1CCCNc1nc2c(S(=O)(=O)c3ccccc3)nnn2c2ccc(Cl)cc12	Rpn11 inh active | Rpn11 confirm inactive | MMP-2 inh inactive | Thrombin FP inactive
COc1ccc(-c2[nH]c(-c3ccc(SC)cc3)nc2SCC(=O)Nc2nccs2)cc1	Rpn11 inh active | Rpn11 confirm 87 | MMP-2 inh inactive | Thrombin FP 63
Cc1sc(NC(=O)c2cccs2)c(C(=O)OC(C)C)c1C	Rpn11 inh active | Rpn11 confirm inactive | MMP-2 inh inactive | Thrombin FP inactive

Compound activity from PubChem.
